# Screens (PubChem)
# Sampled rows, rich in hits. Any-hit rate of the full collection: about 2.9%.
# TRPC4 inh = inhibitors of mouse TRPC4 channel, primary screen, Fluo4 calcium, HEK293 TRPC4beta/mu-opioid cells; 0.39% of 300,000 active; DAMGO-evoked Fluo4 calcium flux; active compounds read low; B-score at 10 µM; Short transient receptor potential channel 4 (Mus musculus), Q9QUQ5; AID 2247, 2010;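 active = B-score over 3 SD under the library average, no early fluorescence shift, positive overall ratio signal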
#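 Signal: kinetic Fluo4 fluorescence imaging of calcium influx. Material: stable TRPC4beta/mu-opioid receptor HEK293 cells. Probe or stimulus: DAMGO in two steps, submaximal then maximal.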
# TRPC4 act = activators of mouse TRPC4 channel, primary screen, Fluo4 calcium, HEK293 TRPC4beta/mu-opioid cells; B-score at 10 µM; 0.49% of 310,000 active; Short transient receptor potential channel 4 (Mus musculus), Q9QUQ5; Fluo4 calcium fluorescence; active compounds read high;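 active = B-score above 5 SD of library B-scores, and initial fluorescence ratio not above library mean plus 5 SD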;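 note: positive B-score marks a calcium rise read as TRPC4 activation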
#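 System: HEK293 cells stably co-expressing mouse TRPC4beta and mu-opioid receptor; Schedule: Fluo4 dye loading 45 min at room temperature, 110 s recording; Detection: Fluo4 fluorescence, kinetic; Evaluation: B-scored integrated calcium fluorescence ratio; Controls: buffer (low) and maximal DAMGO (high).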
# TRPC6 act = mouse TRPC6 channel activators, primary screen, cell-based, HEK293, membrane potential dye; Short transient receptor potential channel 6 (Mus musculus), Q61143; HEK293-TRPC6 membrane potential dye fluorescence; active compounds read high; B-score at 10 µM; 0.13% of 310,000 active; AID 2550, 2010;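 active = B-score of the integrated fluorescence ratio above library mean plus 3 SD, and starting fluorescence ratio within library mean plus 5 SD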;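 note: higher score means more depolarization so channel activation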
# Target sequence (Q61143 whole entry, looked up): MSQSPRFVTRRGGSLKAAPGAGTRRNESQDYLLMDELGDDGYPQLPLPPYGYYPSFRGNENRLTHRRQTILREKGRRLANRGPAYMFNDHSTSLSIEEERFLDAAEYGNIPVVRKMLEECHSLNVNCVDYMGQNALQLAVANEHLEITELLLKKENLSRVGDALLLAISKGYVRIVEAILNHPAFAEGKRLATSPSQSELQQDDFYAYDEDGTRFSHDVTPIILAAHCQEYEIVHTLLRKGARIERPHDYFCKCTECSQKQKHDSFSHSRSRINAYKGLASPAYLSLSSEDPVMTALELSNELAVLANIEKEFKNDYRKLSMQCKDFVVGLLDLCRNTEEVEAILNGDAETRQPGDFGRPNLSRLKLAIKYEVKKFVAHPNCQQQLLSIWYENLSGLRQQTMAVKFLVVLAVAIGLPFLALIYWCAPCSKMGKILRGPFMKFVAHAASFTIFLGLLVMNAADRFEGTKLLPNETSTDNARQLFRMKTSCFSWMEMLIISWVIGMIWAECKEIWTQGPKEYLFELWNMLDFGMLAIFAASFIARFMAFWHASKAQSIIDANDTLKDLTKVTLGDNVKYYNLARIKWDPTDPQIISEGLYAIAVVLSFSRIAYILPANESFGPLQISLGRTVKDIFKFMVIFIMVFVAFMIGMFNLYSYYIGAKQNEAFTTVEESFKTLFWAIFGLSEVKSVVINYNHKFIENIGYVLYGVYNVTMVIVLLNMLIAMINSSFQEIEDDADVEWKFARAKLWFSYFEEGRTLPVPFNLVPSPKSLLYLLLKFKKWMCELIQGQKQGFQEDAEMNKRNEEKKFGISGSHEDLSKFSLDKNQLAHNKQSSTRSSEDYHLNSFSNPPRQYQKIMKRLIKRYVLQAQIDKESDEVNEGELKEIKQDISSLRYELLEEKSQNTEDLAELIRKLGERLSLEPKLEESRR
# Kir21 inh = inhibitors of mouse Kir2.1 inward-rectifier potassium channel; Inward rectifier potassium channel 2 (Mus musculus), P35561; HEK293-Kir2.1, FluxOR thallium flux fluorescence; active compounds read low; B-score at 10 µM; 0.85% of 310,000 active; AID 1672, 2009;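 active = fluorescence ratio B-score at or below minus 3 SD of library scores, with starting-brightness B-score within 2 SD, cut at about -4.2 in these data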;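 note: channel flux triggered by added potassium and thallium sulfate stimulus; B-score of peak minus minimum fluorescence over baseline after thallium stimulus; more negative B-score means stronger Kir2.1 block with less thallium influx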
# TRPC4 PAM = positive allosteric modulators of TRPC4, primary screen, cell-based, mouse TRPC4beta, HEK293 mu-opioid, Fluo-4 calcium; Short transient receptor potential channel 4 (Mus musculus), Q9QUQ5; 0.42% of 310,000 active; B-score at 10 µM; DAMGO EC20, Fluo-4 Ca2+ flux; active compounds read high;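 active = B-score of calcium response area above 5 SD of library B-scores, with initial fluorescence ratio within 5 SD of library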;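 note: B-score of integrated fluorescence ratio over time as area under calcium response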
# TRPC6 inh = mouse TRPC6 channel inhibitors, primary screen, cell-based, HEK293, membrane potential dye. Short transient receptor potential channel 6 (Mus musculus), Q61143. ACh-evoked depolarization; active compounds read low. B-score at 10 µM. 1.1% of 310,000 active. AID 2553, 2010;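 active = B-score under library mean minus 3 SD, initial fluorescence not abnormally high, positive integrated signal ratio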;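 note: B-score derived from integrated fluorescence ratio over the kinetic read; more negative B-score means stronger inhibition of depolarization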
# TRPC4 spec 2 = second selectivity test of TRPC6 inhibitors: effect on mouse TRPC4. 42% of 920 active. HEK293 TRPC4/MOR, membrane potential dye fluorescence; channel activated by saturating DAMGO dose. inhibition, % at 10 µM. AID 2776. shares compounds with TRPC6 inh;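 active = compounds whose fluorescence signal differed from control wells by over 3 SD, either direction, in both duplicate plates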
# TRPC4 spec = mouse TRPC4 modulation by TRPC6 hits, confirmation, selectivity assay for TRPC6 inhibitor project, cell-based, HEK293 TRPC4/mu-opioid, membrane potential dye | AID 2777, 2010 | shares compounds with TRPC6 inh | 61% of 920 active | membrane potential fluorescence | activity change, negative = inhibition, % at 10 µM;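 active = rise or fall in signal beyond 3 SD of buffer-only wells in both replicate plates, either sign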;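 note: integrated kinetic ratio of fluorescence range over baseline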
# HEK293 MPD ctr 2-1 = nonspecific membrane potential effects, parental HEK293, confirmation, counter-screen for TRPC6 inhibitor project, cell-based, second counter screen; signal change vs control, % at 10 µM; AID 2779, 2010; shares compounds with TRPC6 inh; parental HEK293 membrane potential dye fluorescence; maximal acetylcholine challenge after compound addition; 31% of 920 active;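 active = membrane potential signal moving either way by over 3 SD of the maximum-effect control, in both duplicate plates, meaning non-specific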
# HEK293 MPD ctr-1 = membrane potential modulation in parental HEK293, confirmation, counter-screen for TRPC6 inhibitor project, cell-based; shares compounds with TRPC6 inh; parental HEK293 membrane potential dye fluorescence; 60% of 920 active; membrane potential signal change, % at 10 µM;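 active = membrane potential signal shifting up or down by more than 3 SD of buffer-only wells, on both duplicate plates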
# HEK293 MPD ctr-2 = parental HEK293 membrane potential modulation, confirmation, counter-screen for TRPC6 modulator project, cell-based. membrane potential signal change, % at 10 µM. membrane potential dye fluorescence. 51% of 2,400 active. AID 488924, 2010. shares compounds with TRPC6 inh;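 active = membrane potential signal moves up or down beyond 5 SD from buffer-only wells, on both duplicate plates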
# HEK293 MPD ctr 2-2 = second counter-screen for TRPC6 modulators: effect in parental HEK293 cells | membrane potential dye fluorescence; after compound, maximal acetylcholine stimulation | inhibition, % at 10 µM | AID 488926 | shares compounds with TRPC6 inh | 14% of 2,400 active;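 active = membrane potential signal drops by more than 5 SD from the mean control signal, in both duplicate plates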;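 note: plate controls were acetylcholine ECmax control wells for no effect and buffer only wells for full effect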
# TRPC4/MOR mod = TRPC4 modulation by TRPC6 hit compounds, confirmation, selectivity assay for TRPC6 modulator project, cell-based, HEK293 TRPC4/mu-opioid, membrane potential dye, mouse; percent change from control (negative = decrease, positive = increase), % at 10 µM; 69% of 2,400 active; shares compounds with TRPC6 inh; membrane potential fluorescence; AID 488927, 2010;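 active = membrane potential signal moved up or down beyond 5 SD of buffer control wells, in both duplicate plates, actives on both sides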;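 note: plate controls were assay buffer wells for no effect and DAMGO maximal-effect wells for full effect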
# TRPC4 ctr inh 2 = mouse TRPC4 off-target activity of TRPC6 modulators, second screen | shares compounds with TRPC6 inh | HEK293 TRPC4/mu-opioid, membrane potential dye fluorescence; stimulated with maximal-effect DAMGO | inhibition, % at 10 µM | 55% of 2,400 active | AID 488928;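 active = drop in membrane potential signal beyond 5 SD of the control wells in both duplicate plates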;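 note: TRPC4 counter screen for TRPC6 hits run under conditions tuned for TRPC6 not TRPC4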
# TRPC6 inh conf = mouse TRPC6 channel inhibitors, confirmation, HEK293 cells, membrane potential dye, duplicate. shares compounds with TRPC6 inh. ACh-evoked depolarization. inhibition, % at 10 µM. 43% of 3,300 active. AID 488960, 2010;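 active = fluorescence ratio falls more than 5 SD below the full-stimulation control mean, in both duplicate runs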;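 note: integrated fluorescence ratio of peak minus minimum over baseline after agonist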
# TRPC6 act confirm = mouse TRPC6 channel activators, confirmation, HEK293 cells, membrane potential dye, duplicate | HEK293-TRPC6 membrane potential dye fluorescence, FDSS | 11% of 2,800 active | shares compounds with TRPC6 inh | activation, % at 10 µM | AID 488961, 2010;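 active = ratio signal rise beyond 5 SD above unstimulated control wells' mean, seen in both duplicate runs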;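 note: plate controls were buffer EC0 wells for no effect and acetylcholine ECmax response for full effect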
# The depositor's hits bear a star; i = inactive; · = no result shown.
SMILES,TRPC4 inh,TRPC4 act,TRPC6 act,Kir21 inh,TRPC4 PAM,TRPC6 inh,HEK293 MPD ctr-2,HEK293 MPD ctr 2-2,TRPC4/MOR mod,TRPC4 ctr inh 2,TRPC6 inh conf,TRPC6 act confirm,others
CCOC(=O)CNS(=O)(=O)c1ccc(S(=O)(=O)N2CCCC2)cc1,i,i,i,0.35,i,-7.8*,·,·,·,·,i,i,TRPC4 spec 2=i;TRPC4 spec=i;HEK293 MPD ctr 2-1=i;HEK293 MPD ctr-1=i
ClC1(Cl)CC1Cn1cnc2ccccc21 (stereo unspecified),i,i,i,1.1,i,i,·,·,·,·,·,·,
CCCCOc1ccc(S(=O)(=O)NNC(=O)c2cc3ccccc3o2)cc1,i,i,i,-0.25,i,-5.2*,i,i,i,i,i,i,
CCCOC(=O)C1=C(C)N(C)C(=O)NC1c1cc2c(cc1[N+](=O)[O-])OCO2 (stereo unspecified),i,i,i,0.07,i,i,·,·,·,·,·,·,
C[N+]1(C)[C@@H]2CC(OC(=O)[C@H](CO)c3ccccc3)C[C@H]1[C@@H]1O[C@@H]12 (stereo partly specified),i,i,i,0.68,i,-8.2*,·,·,·,·,93%*,i,TRPC4 spec 2=i;TRPC4 spec=i;HEK293 MPD ctr 2-1=-9.0%*;HEK293 MPD ctr-1=i
C=CCc1cc(Cl)ccc1OCCCNC(C)CC (stereo unspecified),i,i,i,-3.1,i,i,·,·,·,·,·,·,
CC1CCN(C(=O)c2ccc3c(c2NCCO)C(=O)c2ccccc2C3=O)CC1,i,i,i,1.6,i,-7.7*,-209%*,i,-35%*,76%*,51%*,i,
CCN(CC)CCNC(=O)C(C)c1nn(CC)c(=O)c2ccccc12 (stereo unspecified),i,i,i,-0.69,i,i,·,·,·,·,·,·,
CS(=O)(=O)N(Cc1cccc(CN(C(C(=O)O)c2ccccc2)S(C)(=O)=O)c1)C(C(=O)O)c1ccccc1 (stereo unspecified),i,i,i,0.97,i,-8.7*,·,·,·,·,i,i,TRPC4 spec 2=i;TRPC4 spec=i;HEK293 MPD ctr 2-1=i;HEK293 MPD ctr-1=i
COc1ccc2c(c1)c(/C=N/Nc1nc3ccccc3[nH]1)c(C)n2C,i,i,i,0.21,i,-8.2*,-122%*,i,-36%*,75%*,38%*,i,
Cc1cccc(NC(=O)CSCC(=O)Nc2cccc3ncccc23)c1,i,i,i,-1.4,i,i,·,·,·,·,·,·,
NS(=O)(=O)c1ccc(NC(=S)NCc2ccc3c(c2)OCO3)cc1,i,i,i,0.31,i,-6.8*,i,i,i,i,i,i,
O=C1c2cccc3cccc(c23)C(=O)N1CCCN1CCN(c2ccc(F)cc2)CC1,i,i,i,-0.57,i,-7.1*,i,i,-12%*,66%*,i,i,
Cc1cc(=O)nc2c3ccccc3n(CC(=O)NC(C)c3ccc4c(c3)OCCO4)n12 (stereo unspecified),i,i,i,0.82,i,i,·,·,·,·,·,·,
CCN(CC)CCN(C(=O)c1ccc2c(c1)OCCO2)c1nc2cc3c(cc2s1)OCO3,i,i,i,-1.4,i,-5.8*,i,i,-23%*,84%*,50%*,i,
COc1ccc(-c2cc(C(=O)N3CCCC3)c3ccccc3n2)cc1,i,i,i,-1.2,i,i,·,·,·,·,·,·,
CCOC(=O)N1CCN(C(=O)CN2C(=O)COc3ccc(C(C)(C)C)cc32)CC1,i,i,i,0.68,i,-6.3*,94%*,i,18%*,i,54%*,·,
COc1ccccc1C(=O)Nc1nnc(S(=O)(=O)N2CCN(c3ccc(F)cc3)CC2)s1,i,i,i,0.03,i,i,·,·,·,·,·,·,
Cc1ccccc1N1CCN(C2CCCN(C(=O)CCc3c(C)noc3C)C2)CC1 (stereo unspecified),i,i,i,-0.63,i,i,·,·,·,·,·,·,
CC(C)CC1CCCCC1OC(=O)C[N+]1(C)CCCCC1 (stereo unspecified),i,i,i,-0.12,i,-8.7*,·,·,·,·,87%*,i,TRPC4 spec 2=i;TRPC4 spec=i;HEK293 MPD ctr 2-1=16%*;HEK293 MPD ctr-1=i
